Columns and labels:
[1] = system: human liver microsomes (HLMs); assay: Identification of Ket and norKet metabolites in HLM incubates; type: in vitro ADME; details: HLMs 0.5 mg/ml; for metabolite found in HLM incubates of (R,S)-Ket: (R,S)-Ket 10 μM, Fig. 2A; for metabolite found in HLM incubates of (R,S)-norKet: (R,S)-norKet 10 μM, Fig. 2
expressed CYP2B6 = biological target: T1, expressed CYP2B6 (Homo sapiens, UniProt P20813); assay: Incubation with expressed CYP2B6; type: in vitro ADME; details: for Vmax: expressed CYP2B6 13 pmol, 37°C, 15 min; for depletion of substrate from the incubation mixture: data not shown
T1 sequence (P20813 1-491): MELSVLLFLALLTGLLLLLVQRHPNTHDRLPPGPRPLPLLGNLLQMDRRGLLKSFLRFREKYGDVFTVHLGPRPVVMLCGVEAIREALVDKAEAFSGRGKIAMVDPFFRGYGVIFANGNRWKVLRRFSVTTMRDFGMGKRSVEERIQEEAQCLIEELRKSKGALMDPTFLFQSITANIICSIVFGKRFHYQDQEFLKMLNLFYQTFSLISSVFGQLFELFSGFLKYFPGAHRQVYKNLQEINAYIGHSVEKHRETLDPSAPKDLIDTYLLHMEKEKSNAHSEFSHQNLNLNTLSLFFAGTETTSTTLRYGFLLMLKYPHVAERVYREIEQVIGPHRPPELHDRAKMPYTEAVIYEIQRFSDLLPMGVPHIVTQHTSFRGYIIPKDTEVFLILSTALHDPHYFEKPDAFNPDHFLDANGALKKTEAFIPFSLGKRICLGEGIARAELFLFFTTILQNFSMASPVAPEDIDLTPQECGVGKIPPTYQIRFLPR

expressed CYP2A6 = biological target: T2, expressed CYP2A6 (Homo sapiens, UniProt P11509); assay: Incubation with expressed CYP2A6; type: in vitro ADME; details: for Vmax: expressed CYP2A6 13 pmol, 37°C, 15 min; for depletion of substrate from the incubation mixture: expressed CYP2A6, data not shown
T2 sequence (P11509 1-494): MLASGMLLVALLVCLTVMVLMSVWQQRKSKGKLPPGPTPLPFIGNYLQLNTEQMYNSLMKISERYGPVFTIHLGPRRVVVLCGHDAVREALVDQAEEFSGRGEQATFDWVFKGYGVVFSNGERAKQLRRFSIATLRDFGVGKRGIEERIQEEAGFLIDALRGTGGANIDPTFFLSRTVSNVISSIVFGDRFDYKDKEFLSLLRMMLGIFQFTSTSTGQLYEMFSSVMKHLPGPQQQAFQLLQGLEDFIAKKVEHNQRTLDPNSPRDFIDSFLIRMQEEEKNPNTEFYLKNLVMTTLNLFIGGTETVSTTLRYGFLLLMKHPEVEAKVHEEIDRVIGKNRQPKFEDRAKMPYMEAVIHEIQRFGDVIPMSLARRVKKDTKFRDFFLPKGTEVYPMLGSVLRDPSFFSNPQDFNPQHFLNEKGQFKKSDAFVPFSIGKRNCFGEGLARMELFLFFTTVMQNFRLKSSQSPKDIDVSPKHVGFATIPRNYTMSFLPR

expressed CYP3A5 = expressed CYP3A5 (Homo sapiens, UniProt P20815); assay: Incubation with expressed CYP3A5; type: in vitro ADME; details: expressed CYP3A5 13 pmol, 37°C, 15 min
expressed CYP3A5, sequence (P20815 whole entry, canonical isoform): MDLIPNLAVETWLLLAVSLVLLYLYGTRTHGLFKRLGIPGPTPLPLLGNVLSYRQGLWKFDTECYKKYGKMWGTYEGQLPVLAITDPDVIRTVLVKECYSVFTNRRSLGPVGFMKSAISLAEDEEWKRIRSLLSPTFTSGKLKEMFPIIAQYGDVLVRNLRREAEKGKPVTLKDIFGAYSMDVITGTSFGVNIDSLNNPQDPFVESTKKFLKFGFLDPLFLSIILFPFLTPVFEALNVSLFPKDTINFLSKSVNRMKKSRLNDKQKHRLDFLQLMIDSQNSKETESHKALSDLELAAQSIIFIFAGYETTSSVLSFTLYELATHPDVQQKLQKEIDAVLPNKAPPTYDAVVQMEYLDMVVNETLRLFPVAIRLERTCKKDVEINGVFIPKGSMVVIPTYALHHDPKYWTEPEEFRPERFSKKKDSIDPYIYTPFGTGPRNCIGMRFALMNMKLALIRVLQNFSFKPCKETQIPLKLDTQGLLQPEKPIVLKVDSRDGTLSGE

[2] = system: expressed human P450s (1A2, 2A6, 2B6, 2C8, 2C9, 2C19, 2D6, 2E1, 3A4, and 3A5); assay: Incubation with panel of 10 expressed CYPs; type: in vitro ADME; details: for disappearance of substrate, other isoforms (no appreciable effect, cutoff): expressed isoforms other than CYP2A6, CYP2B6, CYP2C19
Outline: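 Qualitative isoform screen. Baculovirus-insect cell-expressed human CYP1A2, 2A6, 2B6, 2C8, 2C9, 2C19, 2D6, 2E1, 3A4 or 3A5 with oxidoreductase (13–26 pmol) was incubated at 37°C with 10 μM (R)- or (S)-ketamine, or (R,S)-, (R)- or (S)-norketamine. The NADPH-generating system contained NADP, glucose 6-phosphate, MgCl2 and glucose-6-phosphate dehydrogenase. Ketamine incubations ran 15 min. Products measured by LC/MS/MS.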

[3] = BPD patients 3 days after dosing of (R,S)-Ket; ref Zhao et al., 2012; cited from earlier work
expressed CYP2C19 = expressed CYP2C19 (Homo sapiens, UniProt P33261); assay: Incubation with expressed CYP2C19; type: in vitro ADME; details: data not shown
expressed CYP2C19, sequence (P33261 whole entry): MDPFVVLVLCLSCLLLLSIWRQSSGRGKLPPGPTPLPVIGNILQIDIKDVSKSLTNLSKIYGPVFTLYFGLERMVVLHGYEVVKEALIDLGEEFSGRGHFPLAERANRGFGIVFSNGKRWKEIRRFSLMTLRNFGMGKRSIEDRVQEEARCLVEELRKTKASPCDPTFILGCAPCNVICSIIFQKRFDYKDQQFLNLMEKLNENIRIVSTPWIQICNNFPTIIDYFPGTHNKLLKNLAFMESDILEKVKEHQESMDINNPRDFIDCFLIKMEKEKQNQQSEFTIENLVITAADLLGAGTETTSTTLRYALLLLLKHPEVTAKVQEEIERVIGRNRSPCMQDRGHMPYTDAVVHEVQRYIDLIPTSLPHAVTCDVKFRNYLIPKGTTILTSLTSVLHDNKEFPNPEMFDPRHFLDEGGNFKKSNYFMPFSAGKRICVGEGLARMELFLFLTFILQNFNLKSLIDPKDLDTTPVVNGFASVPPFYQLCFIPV

[4] = formation of metabolite from (R)-norKet
[5] = formation of metabolite from (S)-norKet

Compound	metabolite found in HLM incubates of (R,S)-Ket [1]	Vmax (expressed CYP2B6; [4])	Vmax (expressed CYP2B6; [5])	Vmax (expressed CYP2A6; [4])	Vmax (expressed CYP2A6; [5])	Vmax (expressed CYP3A5; [4])	Vmax (expressed CYP3A5; [5])	metabolite found in HLM incubates of (R,S)-norKet [1]	further results
NC1(c2ccccc2Cl)CCCCC1=O (racemic) [(R,S)-norKet, norketamine]	significant concentrations								
CNC1(c2ccccc2Cl)CCCC(O)C1=O (single isomer, unassigned) [5a]	significant concentrations								decrease of substrate concentration in the incubates (expressed CYP2B6; substrate 5a, incubates containing CYP2B6): 42.5%
CNC1(c2ccccc2Cl)CCCC(O)C1=O (single isomer, unassigned) [5b]	significant concentrations								
NC1(c2ccccc2Cl)CCCC(O)C1=O [4a, (2S,6S;2R,6R)-HNK]	significant concentrations	0.76 pmol/min/pmol P450	0.56 pmol/min/pmol P450	8.18 pmol/min/pmol P450	3.9 pmol/min/pmol P450	0.29 pmol/min/pmol P450	3.87 pmol/min/pmol P450	significant concentrations	N-demethylated metabolite formed (highest rate) (expressed CYP2B6; substrate 5a, expressed CYP2B6): 201.6 ng/mL; metabolite formation by other CYPs ([2]; substrate 5a, expressed CYPs other than CYP2B6, data not shown): < 13 ng/mL; plasma concentration [3]: > 8 ng/mL
NC1(c2ccccc2Cl)CCCC(O)C1=O [4b, (2S,6R;2R,6S)-HNK]	significant concentrations							not detected	generation from (S)- or (R)-norKet by any of the expressed CYPs ([2]; 10 expressed CYPs): not generated
NC1(c2ccccc2Cl)CCC(O)CC1=O [4c, (2S,5S;2R,5R)-HNK]	significant concentrations	16.72 pmol/min/pmol P450	16.3 pmol/min/pmol P450	1.25 pmol/min/pmol P450	1.48 pmol/min/pmol P450	0.038 pmol/min/pmol P450	0.30 pmol/min/pmol P450	significant concentrations	
NC1(c2ccccc2Cl)CC(O)CCC1=O [4d, (2S,4S;2R,4R)-HNK]	trace amounts	0.78 pmol/min/pmol P450	3.34 pmol/min/pmol P450	1.28 pmol/min/pmol P450	4.67 pmol/min/pmol P450	0.029 pmol/min/pmol P450	0.20 pmol/min/pmol P450	trace amounts	
NC1(c2ccccc2Cl)CC(O)CCC1=O [4e, (2S,4R;2R,4S)-HNK]	trace amounts					0.087 pmol/min/pmol P450	3.14 pmol/min/pmol P450	trace amounts	
NC1(c2ccccc2Cl)CCC(O)CC1=O [4f, (2S,5R;2R,5S)-HNK]	significant concentrations	3.98 pmol/min/pmol P450	0.30 pmol/min/pmol P450	0.44 pmol/min/pmol P450	0.33 pmol/min/pmol P450	1.69 pmol/min/pmol P450	5.71 pmol/min/pmol P450	significant concentrations	Clint for formation from (R)-norKet relative to (S)-norKet (expressed CYP2B6; enzyme not given, Table 5, fits CYP2B6): ~ 10 fold
N[C@@]1(c2ccccc2Cl)CCCCC1=O [(R)-norKet]									depletion of substrate from the incubation mixture (expressed CYP2B6; expressed CYP2B6): 47.8%; depletion of substrate from the incubation mixture (expressed CYP2A6): 34.5%; depletion of substrate from the incubation mixture (expressed CYP2C19): 35.0%; disappearance of substrate, other isoforms (no appreciable effect, cutoff) ([2]; data not shown): < 24%
N[C@]1(c2ccccc2Cl)CCCCC1=O [(S)-norKet]									depletion of substrate from the incubation mixture (expressed CYP2B6; expressed CYP2B6): 41.6%; depletion of substrate from the incubation mixture (expressed CYP2A6): 41.0%; depletion of substrate from the incubation mixture (expressed CYP2C19): 27.3%; disappearance of substrate, other isoforms (no appreciable effect, cutoff) ([2]; data not shown): < 24%
NC1(c2ccccc2Cl)CCC=CC1=O (stereo not shown) [DHNK, 5,6-dehydronorketamine]	significant concentrations	13.0 pmol/min/pmol P450	7.61 pmol/min/pmol P450	0.98 pmol/min/pmol P450	0.92 pmol/min/pmol P450	0.079 pmol/min/pmol P450	1.96 pmol/min/pmol P450	significant concentrations	plasma concentration [3]: > 8 ng/mL

— article PMC3426663 (Xenobiotica; the fate of foreign compounds in biological …, 2012)
